Structures are written as SMILES. Where a SMILES comes first, the peptide text is derived from it. [ ]: non-standard residue; d: D form. Phe(4-Cl) = N[C@@H](Cc1ccc(Cl)cc1)C(=O)O; d2Nal = N[C@H](Cc1ccc2ccccc2c1)C(=O)O

The assay is filed under the species Rattus norvegicus. As to the kind of experiment: In vitro GH release inhibiting potency on anterior pitutaries from adult male rats, relative to somatostatin. It is filed as functional. In short, it runs like this:
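Rat anterior pituitary cells (adult males, 200-250 g), trypsin/DNase dispersed, plated 2 × 10^5 cells/well, cultured 96 h at 37 °C in serum-supplemented DMEM. After washing, cells were pulsed 3 h at 37 °C with 1 nM GRF(1-29)NH2 ± graded analogue doses in medium 199/1% BSA, quadruplicate wells. Medium GH was measured by double-antibody RIA. Potency relative to somatostatin (=1.0) came from four-point assay (mean of ≥3 experiments) or IC50 comparison.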
Regarding `CC(C)[C@H](NC(=O)[C@H](CCCCN)NC(=O)[C@@H](Cc1c[nH]c2ccccc12)NC(=O)[C@H](Cc1ccc(O)cc1)NC(=O)[C@H](Cc1ccccc1)NC(=O)[C@H](N)Cc1ccccc1)C(=O)N[C@@H](Cc1ccccc1)C(=O)N[C@H](Cc1ccccc1)C(N)=O` (H-[dF]FY[dW]KVF[dF]-NH2), the GHI amounted to 11100.
The compound `C[C@@H](O)[C@@H]1NC(=O)[C@H](CCCCN)NC(=O)[C@H](Cc2c[nH]c3cc(F)ccc23)NC(=O)[C@H](Cc2ccccc2)NC(=O)[C@H](Cc2ccccc2)NC(=O)CCCCCCNC(=O)[C@H](Cc2ccccc2)NC1=O` (stereo in doubt) gave a GHI of 2.4.
`C[C@@H](O)[C@H](NC(=O)[C@H](CCCCN)NC(=O)[C@@H](Cc1c[nH]c2ccccc12)NC(=O)[C@H](Cc1ccc(O)cc1)NC(=O)[C@H](Cc1ccc(Cl)cc1)NC(=O)[C@H](N)Cc1ccccc1)C(=O)N[C@@H](Cc1ccccc1)C(=O)N[C@@H](Cc1ccc2ccccc2c1)C(N)=O` came in with a GHI of 100.
In turn, `CC(C)[C@H](NC(=O)[C@H](CCCCN)NC(=O)[C@@H](Cc1c[nH]c2ccccc12)NC(=O)[C@H](Cc1ccc(O)cc1)NC(=O)[C@H](C)NC(=O)[C@H](N)Cc1ccc(Cl)cc1)C(=O)N[C@@H](C)C(=O)N[C@H](Cc1ccccc1)C(N)=O` gave a GHI of 417.
Then `C[C@@H](O)[C@@H]1NC(=O)[C@H](CCCCN)NC(=O)[C@@H](Cc2c[nH]c3ccccc23)NC(=O)[C@H](Cc2ccc([N+](=O)[O-])cc2)NC(=O)[C@H](Cc2ccccc2)NC(=O)CCCCCCNC(=O)[C@H](Cc2ccccc2)NC1=O` (stereo in doubt), with 3.5.
Then `CC1NC(=O)[C@@H]2CCCN2C(=O)C(Cc2ccccc2)NC(=O)[C@H]([C@@H](C)O)NC(=O)C(CCCCN)NC(=O)[C@@H](Cc2c[nH]c3ccccc23)NC1=O` (single isomer, unassigned), with 5.
Compound `C[C@H](NC(=O)[C@H](N)Cc1ccccc1)C(=O)N[C@@H](Cc1ccccc1)C(=O)N[C@H](Cc1c[nH]c2ccccc12)C(=O)N[C@@H](CCCCN)C(=O)N[C@H](C(=O)N[C@@H](C)C(=O)N[C@H](C(N)=O)[C@@H](C)O)[C@@H](C)O` (H-[dF]AF[dW]KTAT-NH2) yielded a GHI of 2500.
In the case of `CC1NC(=O)[C@H]([C@@H](C)O)NC(=O)C(CCCCN)NC(=O)[C@@H](Cc2c[nH]c3ccccc23)NC(=O)C(Cc2ccccc2)NC(=O)[C@@H]2CCCN2C1=O` (single isomer, unassigned; 61), the GHI amounted to 500.
Then `C[C@@H](O)[C@@H]1NC(=O)[C@H](CCCCN)NC(=O)[C@@H](Cc2c[nH]c3ccccc23)NC(=O)[C@H](Cc2ccc(O)cc2)NC(=O)[C@H](Cc2ccccc2)NC(=O)CCCCCCNC(=O)[C@H](Cc2ccccc2)NC1=O` (stereo in doubt), with 1.04; and `CC(C)C1NC(=O)[C@H](CCCCN)NC(=O)[C@@H](Cc2c[nH]c3ccccc23)NC(=O)C(Cc2ccc(O)cc2)NC(=O)CCSSCC(C(=O)N[C@@H](Cc2ccccc2)C(N)=O)NC1=O` (single isomer, unassigned), with 23.
For the compound `C[C@@H](O)[C@@H]1NC(=O)[C@H](CCCCN)NC(=O)[C@@H](Cc2c[nH]c3ccccc23)NC(=O)[C@H](Cc2cscn2)NC(=O)[C@H](Cc2ccccc2)NC(=O)CCCCCCNC(=O)[C@H](Cc2ccccc2)NC1=O` (stereo in doubt), the GHI amounted to 5.
Regarding `CC(C)[C@@H]1NC(=O)[C@H](CCCN)NC(=O)[C@@H](Cc2c[nH]c3ccccc23)NC(=O)[C@H](Cc2ccc(O)cc2)NC(=O)[C@H](NC(=O)[C@H](N)Cc2ccc3ccccc3c2)CSSC[C@@H](C(=O)N[C@@H](Cc2ccc3ccccc3c2)C(N)=O)NC1=O`, the GHI was 4.17.
`C[C@@H](O)[C@@H]1NC(=O)[C@H](CCCCN)NC(=O)[C@@H](Cc2c[nH]c3ccccc23)NC(=O)[C@H](Cc2ccccc2)NC(=O)[C@H](Cc2ccccc2)NC(=O)CCCCCCNC(=O)[C@H](Cc2ccccc2)NC1=O` (stereo in doubt): the GHI was found to be 1.08.
On to `C[C@@H](O)[C@@H]1NC(=O)[C@H](CCCCN)NC(=O)[C@@H](Cc2c[nH]c3ccccc23)NC(=O)[C@H](Cc2ccc(F)cc2)NC(=O)[C@H](Cc2ccccc2)NC(=O)CCCCCCNC(=O)[C@H](Cc2ccccc2)NC1=O` (stereo in doubt), for which the GHI came to 20.
`C[C@@H](O)[C@@H]1NC(=O)C(CCCCN)NC(=O)[C@@H](Cc2c[nH]c3ccccc23)NC(=O)C(Cc2ccccc2)NC(=O)[C@@H]2CCCN2C(=O)[C@@H]2CCCN2C1=O` (single isomer, unassigned): the GHI is 125.
For the compound `CC(C)[C@H](NC(=O)[C@H](CCCCN)NC(=O)[C@@H](Cc1c[nH]c2ccccc12)NC(=O)[C@H](Cc1ccc(O)cc1)NC(=O)[C@H](C)NC(=O)[C@H](N)Cc1ccc2ccccc2c1)C(=O)N[C@@H](C)C(=O)N[C@H](C(N)=O)[C@@H](C)O` (H-[d2Nal]AY[dW]KVAT-NH2), the GHI is 435.
As to `C[C@@H](O)[C@H](NC(=O)[C@H](Cc1ccccc1)NC(=O)[C@@H](NC(=O)[C@H](CCCCN)NC(=O)[C@@H](Cc1c[nH]c2ccccc12)NC(=O)[C@H](Cc1ccccc1)NC(=O)[C@H](Cc1ccccc1)NC(=O)[C@H](N)Cc1ccccc1)[C@@H](C)O)C(N)=O` (H-[dF]FF[dW]KTFT-NH2), the GHI stood at 77.
Then `CC1C(=O)N[C@@H](Cc2ccccc2)C(=O)NC(Cc2c[nH]c3ccccc23)C(=O)N[C@@H](CCCCN)C(=O)NC([C@@H](C)O)C(=O)N[C@@H](Cc2ccccc2)C(=O)N1C` (single isomer, unassigned), with 0.29; and `C[C@@H](O)[C@@H]1NC(=O)[C@H](CCCCN)NC(=O)[C@@H](Cc2c[nH]c3ccccc23)NC(=O)[C@H](Cc2ccccc2)NC(=O)[C@@H](NC(=O)[C@H](N)Cc2ccccc2)CSSC[C@@H](C(=O)N[C@@H](Cc2ccc3ccccc3c2)C(N)=O)NC1=O`, with 0.22; and `CC(C)C[C@@H]1NC(=O)[C@H](Cc2ccccc2)NC(=O)CCCCCCNC(=O)[C@H](Cc2ccccc2)NC(=O)[C@H]([C@@H](C)O)NC(=O)[C@H](CCCCN)NC(=O)[C@@H](Cc2c[nH]c3ccccc23)NC1=O` (stereo in doubt), with 1.05.
`C[C@@H](O)[C@@H]1NC(=O)[C@H](CCCCN)NC(=O)[C@@H](Cc2c[nH]c3ccccc23)NC(=O)[C@H](Cc2ccc(Cl)cc2)NC(=O)[C@H](Cc2ccccc2)NC(=O)CCCCCCNC(=O)[C@H](Cc2ccccc2)NC1=O` (stereo in doubt) registered a GHI of 1.4.
Then `CC(C)[C@H](NC(=O)[C@H](CCCCN)NC(=O)[C@@H](Cc1c[nH]c2ccccc12)NC(=O)[C@H](Cc1ccc(O)cc1)NC(=O)[C@H](Cc1ccc(Cl)cc1)NC(=O)[C@H](N)Cc1ccccc1)C(=O)N[C@@H](Cc1ccccc1)C(=O)N[C@H](C(N)=O)[C@@H](C)O` (H-[dF][Phe(4-Cl)]Y[dW]KVFT-NH2), with 17.
For `Cc1ccc2[nH]cc(C[C@@H]3NC(=O)[C@H](Cc4ccccc4)NC(=O)[C@H](Cc4ccccc4)NC(=O)CCCCCCNC(=O)[C@H](Cc4ccccc4)NC(=O)[C@H]([C@@H](C)O)NC(=O)[C@H](CCCCN)NC3=O)c2c1` (stereo in doubt), the GHI was found to be 14.
`C[C@@H]1NC(=O)[C@H](Cc2ccccc2)NC(=O)CCCCCCNC(=O)[C@H](Cc2ccccc2)NC(=O)[C@H]([C@@H](C)O)NC(=O)[C@H](CCCCN)NC(=O)[C@@H](Cc2c[nH]c3ccccc23)NC1=O` (stereo in doubt) yielded a GHI of 6.25.

The values above are taken from ChEMBL document CHEMBL1128385, “Three-dimensional quantitative structure-activity relationships of somatostatin analogues. 1. Comparative molecular field analysis of growth hormone release-inhibiting potencies” (J Med Chem, 1995).
